For test [1], the system named is Splenocyte. The test is described as follows: Immunomodulatory activity in C57BL/6 mouse splenocytes bearing TLR7 receptor assessed as IL12 release at 100 ug/ml after 24 hrs by ELISA. It is filed as functional, cell-based. In outline:
(§1)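 C57BL/6 splenocytes in RPMI 1640 with 10% FBS, penicillin/streptomycin, 2 mM L-glutamine, plated at 5 × 10^6 cells/mL; compounds in PBS added, 37 °C for 24 h. Supernatant IL-12 and IL-6 by ELISA; representative of three independent experiments.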
In general terms: ELISA stands for enzyme-linked immunosorbent assay.

Test [2] has as its system PBMC. The test is described as follows: Immunomodulatory activity in human PBMC assessed as induction of IFN-alpha at 100 ug/ml after 24 hrs.
Test [3] concerns the target T1, Toll-like receptor 8 (Homo sapiens) (UniProt Q9NR97).
T1 sequence (whole entry): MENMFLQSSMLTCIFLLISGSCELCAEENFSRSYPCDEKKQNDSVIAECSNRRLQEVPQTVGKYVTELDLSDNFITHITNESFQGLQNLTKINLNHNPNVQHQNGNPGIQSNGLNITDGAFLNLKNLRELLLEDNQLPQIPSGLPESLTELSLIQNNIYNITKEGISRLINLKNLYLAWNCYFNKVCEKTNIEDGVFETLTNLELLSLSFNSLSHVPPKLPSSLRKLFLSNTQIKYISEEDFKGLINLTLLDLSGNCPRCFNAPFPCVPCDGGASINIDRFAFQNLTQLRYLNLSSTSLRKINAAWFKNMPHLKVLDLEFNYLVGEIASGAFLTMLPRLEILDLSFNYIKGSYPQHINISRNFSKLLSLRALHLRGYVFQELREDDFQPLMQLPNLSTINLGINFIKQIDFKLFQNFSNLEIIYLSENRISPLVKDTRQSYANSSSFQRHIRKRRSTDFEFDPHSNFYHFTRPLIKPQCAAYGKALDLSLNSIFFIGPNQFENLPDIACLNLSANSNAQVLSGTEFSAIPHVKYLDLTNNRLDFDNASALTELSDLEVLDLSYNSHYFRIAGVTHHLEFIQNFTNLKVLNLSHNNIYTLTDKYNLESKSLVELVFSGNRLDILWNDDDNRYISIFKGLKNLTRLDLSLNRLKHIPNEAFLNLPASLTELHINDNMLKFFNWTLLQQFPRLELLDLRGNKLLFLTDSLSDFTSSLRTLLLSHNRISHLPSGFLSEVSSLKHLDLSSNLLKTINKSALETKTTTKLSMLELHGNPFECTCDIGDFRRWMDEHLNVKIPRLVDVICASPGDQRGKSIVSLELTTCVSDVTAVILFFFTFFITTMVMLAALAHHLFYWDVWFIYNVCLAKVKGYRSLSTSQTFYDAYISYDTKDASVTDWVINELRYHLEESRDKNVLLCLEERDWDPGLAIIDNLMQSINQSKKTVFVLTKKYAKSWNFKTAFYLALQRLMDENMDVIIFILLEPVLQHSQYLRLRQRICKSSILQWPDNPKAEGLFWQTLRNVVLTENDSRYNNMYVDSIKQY
The test is described as follows: Activation of human TLR8 expressed in HEK293XL assessed as fold induction of NF-kappaB activity at 50 ug/ml after 18 hrs by reporter gene assay relative to control. In outline: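 HEK293 cells stably expressing human TLR7 or TLR8, transiently transfected with SEAP reporter plasmid; medium replaced, SIMRA compounds added, 18 h incubation. Supernatant SEAP measured by QuantiBlue; expressed as fold increase in NF-κB activity over PBS control. Tabulated data at 50 μg/mL, representative of three independent experiments.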
For orientation: Reporter assays use an easily measured gene product as a stand-in for the process of interest.

The subject of test [4] is Splenocyte. The test is described as follows: Immunomodulatory activity in C57BL/6 mouse splenocytes bearing TLR7 receptor assessed as IL6 release at 100 ug/ml after 24 hrs by ELISA. The test is classed as functional, cell-based. In outline: as §1
In test [5] the test system is PBMC. The test is described as follows: Immunomodulatory activity in human PBMC assessed as induction of IL12 at 100 ug/ml after 24 hrs. The test is classed as functional, cell-based. In outline:
(§2)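 Human PBMCs plated at 5 × 10^6 cells/mL; compounds dissolved in PBS added at various concentrations, 37 °C for 24 h. Supernatant cytokines/chemokines quantified with human Luminex multiplex kit.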

The test system of test [6] is PBMC. The test is described as follows: Immunomodulatory activity in human PBMC assessed as induction of TNFalpha at 100 ug/ml after 24 hrs. The test is classed as functional, cell-based. In a few lines:
as §2

Test [7] concerns the target T2, Toll-like receptor 9 (Mus musculus) (UniProt Q9EQU3).
T2 sequence (whole entry): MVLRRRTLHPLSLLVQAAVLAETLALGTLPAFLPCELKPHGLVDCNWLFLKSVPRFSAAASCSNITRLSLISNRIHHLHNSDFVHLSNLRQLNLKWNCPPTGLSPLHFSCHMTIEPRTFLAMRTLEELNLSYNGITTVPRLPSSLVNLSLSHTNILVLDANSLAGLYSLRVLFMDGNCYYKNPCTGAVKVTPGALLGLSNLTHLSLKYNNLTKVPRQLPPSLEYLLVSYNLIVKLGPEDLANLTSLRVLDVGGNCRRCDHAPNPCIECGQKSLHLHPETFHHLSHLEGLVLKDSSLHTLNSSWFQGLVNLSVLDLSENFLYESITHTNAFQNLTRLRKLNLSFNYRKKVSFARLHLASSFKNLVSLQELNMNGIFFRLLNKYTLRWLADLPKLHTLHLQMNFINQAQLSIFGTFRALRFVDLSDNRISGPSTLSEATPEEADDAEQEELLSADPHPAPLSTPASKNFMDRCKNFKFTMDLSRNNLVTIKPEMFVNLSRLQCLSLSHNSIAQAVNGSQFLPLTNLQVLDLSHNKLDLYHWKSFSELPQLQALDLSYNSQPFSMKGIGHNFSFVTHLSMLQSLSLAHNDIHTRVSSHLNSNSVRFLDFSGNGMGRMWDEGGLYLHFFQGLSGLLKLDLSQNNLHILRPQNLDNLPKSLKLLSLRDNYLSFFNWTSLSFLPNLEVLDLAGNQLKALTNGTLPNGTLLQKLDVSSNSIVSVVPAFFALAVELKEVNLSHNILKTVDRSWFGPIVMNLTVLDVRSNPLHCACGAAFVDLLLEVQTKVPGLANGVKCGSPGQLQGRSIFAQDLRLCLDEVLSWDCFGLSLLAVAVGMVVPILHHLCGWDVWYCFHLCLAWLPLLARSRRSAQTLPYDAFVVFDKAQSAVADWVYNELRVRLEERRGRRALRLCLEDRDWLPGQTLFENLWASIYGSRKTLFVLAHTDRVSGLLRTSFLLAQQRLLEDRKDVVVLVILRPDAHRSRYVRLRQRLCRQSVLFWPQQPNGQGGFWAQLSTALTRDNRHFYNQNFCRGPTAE
The test is described as follows: Activation of mouse TLR9 expressed in HEK293 assessed as induction of NF-kappaB activity reporter gene assay. The test is classed as cell-based.

Molecules are shown by their SMILES. Active and inactive are the calls of the source. No cut-off for these calls is given here.

Consider `Nc1ccn([C@@H]2O[C@H](COP(O)(=S)O[C@H]3[C@@H](O)[C@H](n4ccc(=O)[nH]c4=O)O[C@@H]3COP(O)(=S)O[C@H]3[C@@H](O)[C@H](n4ccc(=O)[nH]c4=O)O[C@@H]3COP(O)(=S)O[C@H]3[C@@H](O)[C@H](n4ccc(N)nc4=O)O[C@@H]3COP(O)(=S)O[C@H]3[C@@H](O)[C@H](n4ccc5c(=O)[nH]c(N)nc54)O[C@@H]3COP(O)(=S)O[C@H]3[C@@H](O)[C@H](n4ccc(=O)[nH]c4=O)O[C@@H]3COP(O)(=S)O[C@H]3[C@@H](O)[C@H](n4ccc(N)nc4=O)O[C@@H]3COP(O)(=S)O[C@H]3[C@@H](O)[C@H](n4ccc5c(=O)[nH]c(N)nc54)O[C@@H]3COP(O)(=S)O[C@H]3[C@@H](O)[C@H](n4ccc(=O)[nH]c4=O)O[C@@H]3CO)[C@@H](OP(O)(=S)OC[C@H]3O[C@@H](n4ccc(=O)[nH]c4=O)[C@H](O)[C@@H]3OP(O)(=S)OC[C@H]3O[C@@H](n4ccc5c(=O)[nH]c(N)nc54)[C@H](O)[C@@H]3OP(O)(=S)OCC(O)COP(O)(=S)O[C@H]3[C@@H](O)[C@H](n4ccc5c(=O)[nH]c(N)nc54)O[C@@H]3COP(O)(=S)O[C@H]3[C@@H](O)[C@H](n4ccc(=O)[nH]c4=O)O[C@@H]3COP(O)(=S)O[C@H]3[C@@H](O)[C@H](n4ccc(N)nc4=O)O[C@@H]3COP(O)(=S)O[C@H]3[C@@H](O)[C@H](n4ccc(=O)[nH]c4=O)O[C@@H]3COP(O)(=S)O[C@H]3[C@@H](O)[C@H](n4ccc(=O)[nH]c4=O)O[C@@H]3COP(O)(=S)O[C@H]3[C@@H](O)[C@H](n4ccc(N)nc4=O)O[C@@H]3COP(O)(=S)O[C@H]3[C@@H](O)[C@H](n4ccc5c(=O)[nH]c(N)nc54)O[C@@H]3COP(O)(=S)O[C@H]3[C@@H](O)[C@H](n4ccc(=O)[nH]c4=O)O[C@@H]3COP(O)(=S)O[C@H]3[C@@H](O)[C@H](n4ccc(N)nc4=O)O[C@@H]3COP(O)(=S)O[C@H]3[C@@H](O)[C@H](n4ccc5c(=O)[nH]c(N)nc54)O[C@@H]3COP(O)(=S)O[C@H]3[C@@H](O)[C@H](n4ccc(=O)[nH]c4=O)O[C@@H]3CO)[C@H]2O)c(=O)n1` (some centres undefined), for which the outcome with Splenocyte [1] and in the test with Splenocyte [4] was Active. In addition, the IFN-alpha in the test with PBMC [2] turned out to be 385 pg/mL. The fold change (FC) in test [3] is 4.7. The Activity came to 1110 pg/mL in the test on PBMC [5] and 385 pg/mL in the test on PBMC [6]. Further, in test [7], the result was inactive.

For the compound `Nc1ccn([C@@H]2O[C@H](COP(=O)(S)O[C@H]3[C@@H](O)[C@H](n4cnc5c(N)ncnc54)O[C@@H]3CO)[C@@H](OP(=O)(S)OC[C@H]3O[C@@H](n4ccc5c(=O)[nH]c(N)nc54)[C@H](O)[C@@H]3OP(=O)(S)OC[C@H]3O[C@@H](n4ccc(N)nc4=O)[C@H](O)[C@@H]3OP(=O)(S)OC[C@H]3O[C@@H](n4ccc(=O)[nH]c4=O)[C@H](O)[C@@H]3OP(=O)(S)OC[C@H]3O[C@@H](n4ccc5c(=O)[nH]c(N)nc54)[C@H](O)[C@@H]3OP(=O)(S)OC[C@H]3O[C@@H](n4cnc5c(N)ncnc54)[C@H](O)[C@@H]3OP(=O)(S)OC[C@H]3O[C@@H](n4ccc5c(=O)[nH]c(N)nc54)[C@H](O)[C@@H]3OP(=O)(S)OC[C@H]3O[C@@H](n4ccc(N)nc4=O)[C@H](O)[C@@H]3OP(=O)(S)OC[C@H]3O[C@@H](n4ccc(=O)[nH]c4=O)[C@H](O)[C@@H]3OP(=O)(S)OC[C@H]3O[C@@H](n4ccc(=O)[nH]c4=O)[C@H](O)[C@@H]3OP(=O)(S)OCC(O)COP(=O)(S)O[C@H]3[C@@H](O)[C@H](n4ccc(=O)[nH]c4=O)O[C@@H]3COP(=O)(S)O[C@H]3[C@@H](O)[C@H](n4ccc(=O)[nH]c4=O)O[C@@H]3COP(=O)(S)O[C@H]3[C@@H](O)[C@H](n4ccc(N)nc4=O)O[C@@H]3COP(=O)(S)O[C@H]3[C@@H](O)[C@H](n4ccc5c(=O)[nH]c(N)nc54)O[C@@H]3COP(=O)(S)O[C@H]3[C@@H](O)[C@H](n4cnc5c(N)nc(N)nc54)O[C@@H]3COP(=O)(S)O[C@H]3[C@@H](O)[C@H](n4ccc5c(=O)[nH]c(N)nc54)O[C@@H]3COP(=O)(S)O[C@H]3[C@@H](O)[C@H](n4ccc(=O)[nH]c4=O)O[C@@H]3COP(=O)(S)O[C@H]3[C@@H](O)[C@H](n4ccc(N)nc4=O)O[C@@H]3COP(=O)(S)O[C@H]3[C@@H](O)[C@H](n4ccc5c(=O)[nH]c(N)nc54)O[C@@H]3COP(=O)(S)O[C@H]3[C@@H](O)[C@H](n4ccc(N)nc4=O)O[C@@H]3COP(=O)(S)O[C@H]3[C@@H](O)[C@H](n4cnc5c(N)ncnc54)O[C@@H]3CO)[C@H]2O)c(=O)n1` (some centres undefined), the result in the test on Splenocyte [1] and with Splenocyte [4] was Active. The IFN-alpha with PBMC [2] was 188 pg/mL. Besides, the fold change (FC) in test [3] is 0.9. The results for the Activity in the test with PBMC [5] and in the test on PBMC [6] were 2240 pg/mL and 1410 pg/mL, respectively. The outcome in test [7] was inactive.

These data come from ChEMBL document CHEMBL1154352, “Toll-like receptor 7 selective synthetic oligoribonucleotide agonists: synthesis and structure-activity relationship studies” (J Med Chem, 2009).
